These results are taken from PubChem BioAssay.

In general, viability refers to a read-out of living cells in per cent, often relative to untreated cells. As a reminder, the inhibition is the drop in the measured response relative to a control, in per cent.

Values without a mark were called inactive. Results filed as inconclusive are left out. Active and inactive are the calls of the source.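 The calls were made as follows, unless noted: active = inhibition over a set limit, the all-compound mean plus 3 SD, in both replicate runs; inconclusive = over that limit in just one replicate run; inactive = at or under that limit in both runs.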

Assay [1] can be described thus: S. cerevisiae growth inhibition in permissive medium (OD615), pilot counter-assay for S. cerevisiae lifespan shortening project, permissive growth control (AID 705;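 active = growth inhibition above 25% in both replicates, a cutoff set 3 SD above the mean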). The note with it: OD615, 24 h, at 10 µM, stronger effect = higher value. The method, boiled down: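 Material: engineered DeaD yeast; compound dosing: one dose 10 µM, DMSO 0.25% final; measure: yeast growth inhibition indicated by reduced 24 h OD615; detection: OD615 turbidity read; incubation: cells pre-grown 4 h, then 24 h compound exposure, 30 °C humidified; medium: permissive synthetic complete medium with raffinose and galactose carbon sources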

The nature of assay [2]: S. cerevisiae growth inhibition in restrictive medium, OD615, pilot screen, restrictive growth control, yeast lifespan reduction project (AID 706;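 active = growth inhibition above a set limit, 3 SD over mean compound inhibition, in both replicates, cut at about 43% in these data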;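 also: modified DeaD lifespan yeast strain shifted to restrictive glucose medium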). The settings on record: OD615, 48 h, at 10 µM, stronger effect = higher value. The procedure, abridged:
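material = engineered S. cerevisiae DeaD strain | medium = glucose-based CSMM-D restrictive medium | times = 4 h pre-incubation, 48 h exposure at 30 °C | technique = OD615 absorbance reading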

Assay [3] can be described thus: doxorubicin toxicity protection in MRP-1 cells – H69AR cells, CellTiter-Glo, duplicate, MRP-1 activator project, pilot screen (AID 807;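 active = viability increase at or above a cutoff of the median across tested compounds plus 3 SD, cut at about 8.5% in these data, passing the limit was not always enough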;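 also: compound pretreatment 18-22 h then 72 h combined with doxorubicin; 0% = doxorubicin alone and 100% = vehicle without doxorubicin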). The note with it: H69AR viability with doxorubicin, CellTiter-Glo luminescence; at 10 µM; stronger effect = higher value. For orientation: In ATP-based viability assays light output follows the ATP content of the culture.
Assay [4] can be described thus: viability of HCT116 without oncogenic beta-catenin – human colon tumor cells, pilot screen (AID 823;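 active = cell viability at or below a set limit in both duplicate runs, the limit being the all-compound median minus 4 SD, cut at about 23% in these data, passing the limit was not always enough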;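 also: 0% = wells killed by 20 µM Hyamine and 100% = untreated DMSO cell wells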). The note with it: HCT116 beta-catenin knockout viability, CellTiter-Glo, 60 h; at 10 µM; stronger effect = lower value.
Assay [5] is described as follows: viability of PTEN-null HCT116 cells – cell-based, HCT116 clonal line, CellTiter-Glo, pilot screen (AID 824;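 active = viability at or below 27.92% in each of two runs, the all-compound median minus 4 SD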;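 also: 0% = 20 µM Hyamine control and 100% = vehicle cell control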). The note with it: HCT116 PTEN-deleted viability, 60 h, at 10 µM, stronger effect = lower value.
Assay [6] can be described thus: RAM pathway blockade in budding yeast – dse1pr::URA3 reporter, 5-FOA selection, pilot screen (AID 869).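 Also: 0% = DMSO wells with no growth and 100% = 10 µM 1-NA-PP1 with full growth; RAM network block rescues cells from 5-FOA so hits raise OD615 growth.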 The note with it: S. cerevisiae dse1pr::URA3 5-FOA growth, OD615, 2 d; at 10 µM; stronger effect = higher value; strain carries analog-sensitive mutant Cbk1 kinase.
Assay [7] is described as follows: RAM signaling pathway blockade in yeast – S. cerevisiae, Pdr1DBD-CYC8 efflux-inhibited sensitized strain, primary screen (AID 1298;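 active = RAM network inhibition above 8.4% in each of two replicates, 3 SD over the compound average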;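 also: 0% = DMSO untreated cells without growth and 100% = 10 µM 1-NA-PP1 full growth; higher means more yeast growth rescued from 5-FOA killing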). The note with it: S. cerevisiae cbk1-as DSE1-URA3 strain, 5-FOA growth OD615, 2 d; at 50 µM; stronger effect = higher value.

For `Cc1ccc(-n2c(SCC(=O)Nc3nccs3)nc3c(c2=O)SCC3)cc1`, the growth inhibition was -10.3% in assay [1] and -5.16% in assay [2]. Moreover, the viability increase in assay [3] was -6.87%. Further, the figures for the viability in assay [4] and in assay [5] were 94.2% and 92.2%, respectively. In addition, the inhibition in assay [6] was 3.41%. For the same compound, in assay [7], the RAM network inhibition was 6.62%.

As to `COc1ccc(N2C(=O)CCC(C(=O)Nc3ccccn3)C2c2ccc(OC)c(OC)c2)cc1` (configuration not stated), the results for the growth inhibition in assay [1] and in assay [2] were 0.15% and -9.93%, respectively. The viability increase in assay [3] was -0.12%. Also, the viability in assay [4] was 96.2%; in assay [5] it was 96.9%. The inhibition in assay [6] was 1.64%. Moreover, the RAM network inhibition in assay [7] was 0.04%.

For the compound `COc1cc(OC)cc(C(=O)NCCn2ccc3ccccc32)c1`, the growth inhibition in assay [1] is -5.04%; in assay [2], 0.31%. For the same compound, in assay [3], the viability increase is -3.92%. For the same compound, the viability in assay [4] is 92.8%; in assay [5] it was 92.3%. In addition, in assay [6], the inhibition is 1.16%. Also, the RAM network inhibition in assay [7] is 7.95%.

As for `CCOc1ccc(S(=O)(=O)N(CC(=O)O)c2ccccc2)cc1`, the growth inhibition in assay [1] was -1.83%; in assay [2], -7.26%. Besides, the viability increase in assay [3] was -2.11%. The viability is 102% in assay [4] and 93.6% in assay [5]. The inhibition in assay [6] was 1.07%. In addition, the RAM network inhibition in assay [7] is 2.61%.

Consider `CCC(=O)Nc1c(OC(=O)CC)ccc2c(C)cc(=O)oc12`, for which the results for the growth inhibition in assay [1] and in assay [2] were 5.45% and 4.76%, respectively. In assay [3], the viability increase is -2.02%. The results for the viability in assay [4] and in assay [5] were 105% and 88.7%, respectively. Moreover, the inhibition in assay [6] was 0.835%. In addition, in assay [7], the RAM network inhibition is -0.83%.

With `Cc1ccc(-n2c(=O)[nH]cc(C(=O)Nc3ccc4c(c3)OCO4)c2=O)cc1C`, the growth inhibition in assay [1] was -15.8%; in assay [2] it was -15%. Also, in assay [3], the viability increase is 0.27%. The figures for the viability in assay [4] and in assay [5] were 107% and 94.8%, respectively. Also, in assay [6], the inhibition was 1.78%. Also, the RAM network inhibition in assay [7] is 3.26%.

In the case of `O=C(CN1C(=O)c2ccccc2S1(=O)=O)NC1CC2CCC1C2` (configuration not stated), the growth inhibition was 0.325% in assay [1] and -9.88% in assay [2]. Moreover, in assay [3], the viability increase is -1.68%. In addition, the viability in assay [4] is 98.6%; in assay [5], 89.9%. The inhibition in assay [6] was 1.11%. The RAM network inhibition in assay [7] was -0.63%.

As to `CC1CCCN(C(C(=O)Nc2ccc3c(c2)OCO3)c2ccccc2)C1` (configuration not stated), the values for the growth inhibition in assay [1] and in assay [2] were -8.14% and 5.27%, respectively. Also, the viability increase in assay [3] is -3.45%. For the same compound, the results for the viability in assay [4] and in assay [5] were 79.6% and 79.4%, respectively. Besides, the inhibition in assay [6] is 1.85%. For the same compound, the RAM network inhibition in assay [7] was 1.67%.

Turning to `COc1ccc(N2CCN(C(=O)c3sc4nc(-c5ccc(F)cc5)cn4c3C)CC2)cc1`, the values for the growth inhibition in assay [1] and in assay [2] were -10.6% and -19.7%, respectively. For the same compound, the viability increase in assay [3] was -4.7%. The viability in assay [4] was 102%; in assay [5] it was 95.6%. In addition, the inhibition in assay [6] was 2.24%. In addition, in assay [7], the RAM network inhibition is 3.45%.

For `Cc1occc1-c1nnc(SCCCC(=O)c2ccc(F)cc2)n1C`, the values for the growth inhibition in assay [1] and in assay [2] were -1.02% and 3.81%, respectively. In assay [3], the viability increase is 0.66%. Also, the viability in assay [4] is 74.4%; in assay [5] it was 87.4%. Also, the inhibition in assay [6] is 1.5%. Besides, in assay [7], the RAM network inhibition was 6.28%.

For the compound `CSc1nnc2c(n1)OC(c1ccc(C(=O)O)cc1)N(C(C)=O)c1ccccc1-2` (configuration not stated), the growth inhibition was -1% in assay [1] and 13.2% in assay [2]. In addition, in assay [3], the viability increase is 0.23%. The viability is 102% in assay [4] and 96.6% in assay [5]. The inhibition in assay [6] was 1.57%. In addition, the RAM network inhibition in assay [7] is 3.34%.

Take `CCOc1ccc(N(CC(=O)N2CCc3ccccc32)S(=O)(=O)c2c(C)noc2C)cc1`: the figures for the growth inhibition in assay [1] and in assay [2] were -1.81% and 10.1%, respectively. Further, the viability increase in assay [3] was -5.12%. The viability in assay [4] was 65.7%; in assay [5] it was 59.2%. In addition, the inhibition in assay [6] is 3.63%. For the same compound, the RAM network inhibition in assay [7] is 2.47%.

`CCC(C)NC(=O)C1CCN(S(=O)(=O)c2cccc3cccnc23)CC1` (configuration not stated): the growth inhibition in assay [1] was -3.39%; in assay [2] it was 1.06%. Moreover, the viability increase in assay [3] was 0.26%. The figures for the viability in assay [4] and in assay [5] were 108% and 101%, respectively. Also, in assay [6], the inhibition was 2.05%. In addition, the RAM network inhibition in assay [7] is 4.76%.

Regarding `Cc1cccc(OCCSc2cc(C)nc(N)n2)c1`, the growth inhibition in assay [1] was -6.16%; in assay [2], -8.02%. Besides, the viability increase in assay [3] was -1.44%. Moreover, the viability in assay [4] is 89.1%; in assay [5] it was 79.1%. The inhibition in assay [6] is -0.215%. The RAM network inhibition in assay [7] was -2.06%.

For the compound `Cc1nnc(NC(=O)CSc2nnc(Cc3cccn3C)n2-c2ccccc2)s1`, the growth inhibition in assay [1] was 10.8%; in assay [2], 46.5% (active). The viability increase in assay [3] is 0.97%. Moreover, the viability was 95% in assay [4] and 95.3% in assay [5]. Also, the inhibition in assay [6] is 1.31%. Moreover, the RAM network inhibition in assay [7] is 4.48%.

With `COc1ccc(CCNC(=O)CN(c2ccccc2OC)S(C)(=O)=O)cc1OC`, the growth inhibition in assay [1] was -2.94%; in assay [2], 9.29%. The viability increase in assay [3] is -1.9%. The viability in assay [4] is 106%; in assay [5], 96.8%. Also, the inhibition in assay [6] is 1.04%. Further, the RAM network inhibition in assay [7] is 1.38%.
